Published values from different studies.
Organism: Severe acute respiratory syndrome coronavirus 2

SMILES	assay	test system	conditions	endpoint	value
CCN(CC)CCCC(C)Nc1ccnc2cc(Cl)ccc12 (stereo not shown)	viral replication, inhibitor	A549-ACE2		IC50	912 nM
CCCCCCCCCCCCCCCCOCCCOP(=O)(O)OC[C@H]1O[C@@](C#N)(c2ccc3c(N)ncnn23)[C@H](O)[C@@H]1O	viral replication, inhibitor, qPCR	Vero C1008	48 h	EC90	730 nM
CN[C@@H](C)C(=O)N[C@H](C(=O)N1CCC[C@H]1C(=O)Nc1sc(-c2ncco2)nc1-c1ccccc1)C1CCCCC1	viral replication, inhibitor	Vero C1008	1 µM	inhibition	42.2%
CC1=NN(c2ccccc2)C(=O)C1	viral replication, inhibitor	Huh-7		IC50	> 2000 nM
CCc1ccc(NC(=O)c2cc3c(=O)n4ccccc4nc3n2C)cc1	viral replication	Vero	1 nM	inhibition	4.08%
CCCCCCCCCCCCCCCCCCOC[C@H](COP(=O)(O)OC[C@H]1O[C@@](C#N)(c2ccc3c(N)ncnn23)[C@H](O)[C@@H]1O)OCc1ccccc1	viral replication, inhibitor, qPCR	Vero C1008	48 h	EC90	160 nM
COc1ccc(C[C@@H]2c3cc(Oc4cc(C[C@@H]5c6cc(O)c(OC)cc6CCN5C)ccc4O)c(OC)cc3CCN2C)cc1	cytopathic effect	Vero C1008	12.5 µM	inhibition	0%
N[C@@H](Cc1cc(I)c(Oc2cc(I)c(O)c(I)c2)c(I)c1)C(=O)O	plaque formation, inhibitor	Vero C1008		EC50	7000 nM
Cc1cccc(CN2CCN(C(c3ccccc3)c3ccc(Cl)cc3)CC2)c1 (stereo not shown)	viral replication	Vero C1008		IC50	1350 nM
CCC(CC)COC(=O)[C@H](C)N[P@](=O)(OC[C@H]1O[C@@](C#N)(c2ccc3c(N)ncnn23)[C@H](O)[C@@H]1O)Oc1ccccc1	viral replication	Vero	10 nM	inhibition	53.8%
OC(CNCC(O)C1CCc2cc(F)ccc2O1)C1CCc2cc(F)ccc2O1 (stereo not shown)	viral replication, inhibitor	Huh-7		IC50	> 2000 nM
Cc1cc(NC(=O)c2cc3c(=O)n4cccc(C)c4nc3n2C)ccc1Br	viral replication	Vero	10 µM	inhibition	91.9%
Cc1cccc(C)c1OCC(=O)N[C@@H](Cc1ccccc1)[C@@H](O)C[C@H](Cc1ccccc1)NC(=O)[C@H](C(C)C)N1CCCNC1=O	viral replication, inhibitor	Vero C1008		EC50	< 100000 nM
O=C(Nc1ccccc1F)c1cc2c(=O)n3ccccc3nc2n1Cc1ccccc1	viral replication	Vero	10 nM	inhibition	50.8%
CCOC(=O)c1[nH]c2cc(OC)c(OC)cc2c1CCN1CCN(c2ccccc2)CC1	viral replication, inhibitor	Vero C1008	1 µM	inhibition	52.8%
OCCN1CCN(CCCN2c3ccccc3C=Cc3ccccc32)CC1	viral replication	Vero C1008		IC50	10000 nM
CC(C)=CCc1c(O)ccc(C(=O)/C=C/c2ccc(O)cc2)c1O	cytopathic effect	Vero C1008	100 µM	inhibition	90%
N#C[C@@]1(c2ccc3c(N)ncnn23)O[C@H](CO)[C@@H](O)[C@H]1O	viral replication, inhibitor, qPCR	Vero C1008		EC50	380 nM
c1ccc([C@H]2CN3CCSC3=N2)cc1	viral replication, inhibitor	Huh-7		IC50	> 2000 nM
CCC(CC)COC(=O)[C@H](C)N[P@](=O)(OC[C@H]1O[C@@](C#N)(c2ccc3c(N)ncnn23)[C@H](O)[C@@H]1O)Oc1ccccc1	viral replication, inhibitor, qPCR	Vero C1008		EC50	1130 nM

SMILES	assay	test system	conditions	endpoint	value
COc1ccc2c(c1)c(CC(=O)O)c(C)n2C(=O)c1ccc(Cl)cc1	plaque formation	Vero C1008		EC50	~100000 nM
OCCOCCN1CCN(C(c2ccccc2)c2ccc(Cl)cc2)CC1 (stereo not shown)	viral replication, inhibitor	A549-ACE2		IC50	3630 nM
O=C(/C=C/c1ccc(O)c(O)c1/C=C/c1ccc(O)c(O)c1)O[C@H](Cc1ccc(O)c(O)c1)C(=O)O	cytopathic effect, inhibitor	Vero C1008	1.562 µM	inhibition	0%
Clc1ccc(C(OCCN2CCCCC2)c2ccccc2)cc1 (stereo not shown)	viral replication, inhibitor	A549-ACE2		IC50	1510 nM
O=C(O)c1c(Nc2cccc(F)c2)[nH]c2cc(Cl)ccc2c1=O	viral entry, inhibitor	NCI-H1299	pseudovirus	EC50	690 nM
CC(CN1c2ccccc2Sc2ccccc21)N(C)C (stereo not shown)	viral replication	Vero C1008		IC50	3160 nM
COC(=O)Nc1nc2cc(C3(O)c4ccccc4C(=O)N3c3cc(Cl)ccc3C)ccc2[nH]1 (stereo not shown)	viral replication, inhibitor	Vero C1008	1 µM	inhibition	40.3%
C=C[C@@](C)(/C=C/c1ccc(O)cc1)CCC=C(C)C	cytopathic effect	Vero C1008	25 µM	inhibition	0%
CCCCCCCCCCCCCCCCCCOCCOP(=O)(O)OC[C@H]1O[C@@](C#N)(c2ccc3c(N)ncnn23)[C@H](O)[C@@H]1O	viral replication, inhibitor, qPCR	Vero C1008		EC50	300 nM
O=C(O[C@@H]1Cc2c(O)cc(O)cc2O[C@@H]1c1cc(O)c(O)c(O)c1)c1cc(O)c(O)c(O)c1	cytopathic effect	Vero C1008	1.562 µM	inhibition	0%
Cn1c(C(=O)Nc2ccc3c(c2)OCCO3)cc2c(=O)n3ccccc3nc21	viral replication	Vero	0.1 µM	inhibition	37.7%
CC(/C=C/C=C(\C)c1cc(C(C)(C)C)cc(C(C)(C)C)c1)=C\C(=O)O	viral replication, inhibitor	Vero C1008	1 µM	inhibition	61.6%
CC(C)/N=c1\cc2n(-c3ccc(Cl)cc3)c3ccccc3nc-2cc1Nc1ccc(Cl)cc1	viral replication, inhibitor	Huh-7		IC50	85 nM
OC(CCN1CCCCC1)(c1ccccc1)C1CCCCC1 (stereo not shown)	viral replication	Vero C1008		IC50	8910 nM
[2H]C([2H])(c1cc(F)c(F)cc1F)n1c(=O)n(Cc2ncn(C)n2)c(=O)[nH]/c1=N\c1cc2cn(C)nc2cc1Cl	viral replication, inhibitor, qPCR		48 h	EC50	24 nM
N#Cc1ccc2[nH]cc(CCCCN3CCN(c4ccc5oc(C(=N)Cl)cc5c4)CC3)c2c1	viral replication, inhibitor	Huh-7		IC50	> 2000 nM
Cn1c(C(=O)Nc2ccc(Cl)cc2)cc2c(=O)n3ccccc3nc21	viral replication	Vero	10 µM	inhibition	91.8%
O=C(NC1CCN(CCCCC2(C(=O)NCC(F)(F)F)c3ccccc3-c3ccccc32)CC1)c1ccccc1-c1ccc(C(F)(F)F)cc1	viral replication, inhibitor	Huh-7		IC50	765 nM
CCCN(CCC)c1cc(C)nc2c(-c3cnc(N(C)C)cc3C)c(C)nn12	viral replication, inhibitor	Vero C1008	1 µM	inhibition	60%
CCCN(CCC)CCc1ccc(OC)c(OCCc2ccccc2)c1	viral replication	Vero C1008		IC50	3890 nM
